According to ChEMBL document CHEMBL4428026, “Discovery of New Monocarbonyl Ligustrazine-Curcumin Hybrids for Intervention of Drug-Sensitive and Drug-Resistant Lung Cancer” (J Med Chem, 2016):
Active and inactive are the calls of the source. The calls are words filed in the database; no cut-off is given here.

Tests used:
[1] = molecular target: T1, Thioredoxin reductase (Homo sapiens, UniProt Q16881+Q9NNW7+Q86VQ6); test: Inhibition of thioredoxin reductase (unknown origin) after 2 hrs by DTNB dye based microplate spectrophotometry; format: protein assay
Outline: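 NADPH-reduced TrxR (0.16 µM) was preincubated in triplicate with vehicle DMSO (0.1%, v/v) or varying compound concentrations for 2 h. It was then reacted with 2 mM DTNB and 200 µM NADPH for 3 min, and absorbance was read at 412 nm. IC50 was derived.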

[2] = tested on: A549/CDDP; test: Antiproliferative activity against human A549/CDDP cells after 72 hrs by MTT assay; format: functional, cell-based
Outline: (§1)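 Cells (A549, A549/DDP, SPC-A-1, LTEP-G-2, non-tumor bronchial epithelial HBE) were exposed in triplicate to vehicle or compound for 72 h. MTT (5 mg/mL in PBS) was then added for 4 h, formazan was dissolved in DMSO, and absorbance was read at 570 nm. IC50 values were derived from viability.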

[3] = tested on: A549; test: Antiproliferative activity against human A549 cells after 72 hrs by MTT assay; format: functional, cell-based; settings: A549, 72 h; outline: as §1
[4] = tested on: A549/CDDP; test: Induction of apoptosis in human A549/CDDP cells at 0.6 to 1.2 uM after 24 hrs by annexin V-FITC/propidium iodide staining-based flow cytometry; format: functional, cell-based
Outline: (§2)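 Cells were seeded at 1 × 10^5/well and treated 24 h with DMSO (1%) or compound. They were then washed in PBS, stained with FITC-Annexin V and propidium iodide, and apoptotic fractions were quantified by flow cytometry.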

[5] = molecular target: T1, Thioredoxin reductase; test: Inhibition of thioredoxin reductase in human A549 cells by DTNB dye based microplate spectrophotometry; format: cell-based
Outline: (§3)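 A549 or A549/DDP cells were treated with varying compound concentrations for 24 h, then harvested, homogenized and centrifuged. Protein (50 µg) was reacted in triplicate with NADPH and DTNB in TE buffer at 37 °C for 1 h, and TNB was read at 412 nm. Activity was taken from a purified-TrxR standard curve, and IC50 was derived.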

[6] = molecular target: T1, Thioredoxin reductase; test: Inhibition of thioredoxin reductase in human A549/CDDP cells by DTNB dye based microplate spectrophotometry; format: cell-based; outline: as §3
[7] = tested on: A549; test: Induction of apoptosis in human A549 cells at 2.1 to 4.2 uM after 24 hrs by annexin V-FITC/propidium iodide staining-based flow cytometry; format: functional, cell-based; outline: as §2
[8] = molecular target: ATP-dependent translocase ABCB1 (Homo sapiens, UniProt P08183); test: Inhibition of P-gp ATPase activity in human A549/CDDP cells at 200 uM by luminescence assay (reference value: 706683 +/- 23554 RLU); format: cell-based
Chain of ATP-dependent translocase ABCB1 (P08183 whole entry): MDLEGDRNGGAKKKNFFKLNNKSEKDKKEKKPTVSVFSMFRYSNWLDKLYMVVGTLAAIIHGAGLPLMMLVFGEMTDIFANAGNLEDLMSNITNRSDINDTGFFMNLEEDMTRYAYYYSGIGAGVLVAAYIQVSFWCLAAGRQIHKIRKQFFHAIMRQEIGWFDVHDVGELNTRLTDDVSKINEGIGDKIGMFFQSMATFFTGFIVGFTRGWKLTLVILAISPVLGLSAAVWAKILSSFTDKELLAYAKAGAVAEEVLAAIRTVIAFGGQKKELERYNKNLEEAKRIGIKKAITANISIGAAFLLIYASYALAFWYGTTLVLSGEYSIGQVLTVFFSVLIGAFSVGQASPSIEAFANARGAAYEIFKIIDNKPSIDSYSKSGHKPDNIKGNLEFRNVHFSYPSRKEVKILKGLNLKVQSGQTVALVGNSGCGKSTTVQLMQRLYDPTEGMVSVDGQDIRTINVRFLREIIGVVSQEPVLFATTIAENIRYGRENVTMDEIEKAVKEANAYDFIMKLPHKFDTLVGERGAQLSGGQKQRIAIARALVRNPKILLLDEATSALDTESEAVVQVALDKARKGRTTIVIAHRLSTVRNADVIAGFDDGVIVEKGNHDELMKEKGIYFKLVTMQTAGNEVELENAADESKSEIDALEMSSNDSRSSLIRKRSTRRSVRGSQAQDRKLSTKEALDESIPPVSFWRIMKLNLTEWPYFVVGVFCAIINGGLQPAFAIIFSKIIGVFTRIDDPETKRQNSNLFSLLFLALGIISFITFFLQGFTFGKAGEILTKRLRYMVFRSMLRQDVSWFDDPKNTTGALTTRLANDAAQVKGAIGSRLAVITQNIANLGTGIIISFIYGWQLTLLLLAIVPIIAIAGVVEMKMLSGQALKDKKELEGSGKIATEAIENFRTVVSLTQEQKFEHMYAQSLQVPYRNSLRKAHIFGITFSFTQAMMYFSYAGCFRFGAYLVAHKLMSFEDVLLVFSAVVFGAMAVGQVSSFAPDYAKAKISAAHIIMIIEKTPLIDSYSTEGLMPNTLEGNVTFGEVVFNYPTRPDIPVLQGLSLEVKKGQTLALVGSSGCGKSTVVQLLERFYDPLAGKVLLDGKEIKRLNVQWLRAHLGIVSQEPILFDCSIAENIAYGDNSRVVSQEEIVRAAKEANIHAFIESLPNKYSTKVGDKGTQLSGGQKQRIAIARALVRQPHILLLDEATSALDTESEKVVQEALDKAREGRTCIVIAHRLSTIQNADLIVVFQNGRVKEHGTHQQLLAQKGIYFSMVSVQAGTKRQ

[9] = Antiproliferative activity against human LTEP-G2 cells after 72 hrs by MTT assay; format: functional, cell-based; outline: as §1
[10] = Cytotoxicity against NHBE cells after 72 hrs by MTT assay; format: cell-based; settings: Homo sapiens; outline: as §1
[11] = Antiproliferative activity against human SPC-A1 cells after 72 hrs by MTT assay; format: functional, cell-based; settings: SPCA1, 72 h; outline: as §1

| IC50 [2] [µM] | IC50 [3] [µM] | Compound | also measured |
| --- | --- | --- | --- |
| 3.99 | 4.3 | Cc1ccc(/C=C/C(=O)/C=C/c2nc(C)c(C)nc2C)cc1 |  |
| 3.44 | 3.3 | COc1cccc(/C=C/C(=O)/C=C/c2nc(C)c(C)nc2C)c1 |  |
| 2.85 | 3.07 | COc1ccc(/C=C/C(=O)/C=C/c2nc(C)c(C)nc2C)c(OC)c1 | IC50 [1]: 7.63 µM; IC50 [9]: 5.91 µM; IC50 [10]: 20.8 µM; IC50 [5]: 4.12 µM; IC50 [6]: 4.26 µM; IC50 [11]: 6.32 µM |
| 3.61 | 3.5 | COc1ccc(/C=C/C(=O)/C=C/c2nc(C)c(C)nc2C)cc1 |  |
| 11.9 | 12.3 | Cc1nc(C)c(/C=C/C(=O)/C=C/c2ccccc2)nc1C |  |
| 6.69 | 6.7 | Cc1nc(C)c(/C=C/C(=O)/C=C/c2cccc([N+](=O)[O-])c2)nc1C |  |
| 2.19 | 2.85 | COc1cccc(/C=C/C(=O)/C=C/c2nc(C)c(C)nc2C)c1O | IC50 [1]: 5.3 µM; IC50 [9]: 5.01 µM; IC50 [10]: 17.6 µM; IC50 [5]: 4.73 µM; IC50 [6]: 4.64 µM; IC50 [11]: 5.71 µM |
| 3.7 | 4.3 | Cc1nc(C)c(/C=C/C(=O)/C=C/c2cccc(O)c2)nc1C |  |
| 4.74 | 3.2 | COc1ccccc1/C=C/C(=O)/C=C/c1nc(C)c(C)nc1C |  |
| 2.44 | 3.79 | COc1ccc(/C=C/C(=O)/C=C/c2nc(C)c(C)nc2C)cc1OC | IC50 [1]: 7.09 µM; IC50 [9]: 4.36 µM; IC50 [10]: 16.2 µM; IC50 [5]: 4.17 µM; IC50 [6]: 4.22 µM; IC50 [11]: 5.42 µM |

Continued, compound first:

| Compound | IC50 [2] [µM] | IC50 [3] [µM] | also measured |
| --- | --- | --- | --- |
| COc1cc(/C=C/C(=O)CC(=O)/C=C/c2ccc(O)c(OC)c2)ccc1O [CURCUMIN] | 32.4 | 38.1 | IC50 [1]: 41.42 µM; Activity [4]: Active; IC50 [5]: 40.56 µM; IC50 [6]: 39.42 µM; Activity [7]: Active |
| Cc1nc(C)c(/C=C/C(=O)/C=C/c2ccc([N+](=O)[O-])cc2)nc1C | 7.9 | 9.6 |  |
| Cc1nc(C)c(/C=C/C(=O)/C=C/c2ccc(O)cc2)nc1C | 4.79 | 4.01 |  |
| Cc1nc(C)c(C)nc1C [LIGUSTRAZINE] | > 200 | > 200 | IC50 [1]: > 200 µM; Activity [4]: Active; IC50 [5]: > 200 µM; IC50 [6]: > 200 µM; Activity [7]: Active |
| Cc1nc(C)c(/C=C/C(=O)/C=C/c2ccc(F)cc2)nc1C | 7.44 | 5.9 |  |
| Cc1nc(C)c(/C=C/C(=O)/C=C/c2ccc(Cl)cc2)nc1C | 7.49 | 15.8 |  |
| COc1ccc(CCN(C)CCCC(C#N)(c2ccc(OC)c(OC)c2)C(C)C)cc1OC (stereo not given) [VERAPAMIL] |  |  | Activity [8]: 641490 RLU |
| Cc1nc(C)c(/C=C/C(=O)/C=C/c2ccc3c(c2)OCO3)nc1C | 5.2 | 4.5 |  |
| SODIUM ORTHOVANAD |  |  | Activity [8]: 790447 RLU |
| Cc1nc(C)c(/C=C/C(=O)/C=C/c2ccccc2O)nc1C | 3.9 | 4.78 |  |
| Cc1nc(C)c(/C=C/C(=O)/C=C/c2ccc3ccccc3c2)nc1C | 11.8 | 7.1 |  |
| Cc1nc(C)c(/C=C/C(=O)/C=C/c2ccc(C(F)(F)F)cc2)nc1C | 6.9 | 11.7 |  |
| Cc1nc(C)c(/C=C/C(=O)/C=C/c2ccccc2[N+](=O)[O-])nc1C | 6.39 | 17.3 |  |
| COc1cc(/C=C/C(=O)/C=C/c2nc(C)c(C)nc2C)cc(OC)c1OC | 1 | 1.6 | IC50 [1]: 3.06 µM; IC50 [9]: 2.34 µM; IC50 [10]: 14.3 µM; IC50 [5]: 2.36 µM; IC50 [6]: 1.98 µM; IC50 [11]: 5.35 µM |
